Entries after “also recorded” stand apart in the source; their conditions may differ. Read-outs that look alike come from different tables or passages of the source.
Columns and labels:
[1] = target: T1, rSULT1A1 (Rattus norvegicus, UniProt P17988); experiment: Binding of TNP-AMP and PAP to rSULT1A1
How it was run: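 Recombinant rat enzyme (expressed in E. coli BL21(DE3), purified on PAP-agarose) at 0.34 µM in potassium phosphate pH 7.0, 37 °C, in a quartz cuvette. Titrated with TNP-AMP and the fluorescence increase recorded (ex 435/em 545 nm). PAP titration then displaced TNP-AMP, and the fluorescence decrease was recorded. Kd from a single-site binding fit corrected for non-specific binding.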

[2] = target: T1, rSULT1A1; experiment: Kd of OHPCBs with rSULT1A1 by displacement of ANS; assay type: binding
How it was run: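 Recombinant rat enzyme (E. coli-expressed, PAP-agarose purified), DTT removed by gel filtration, pretreated with 1 mM GSH or GSSG for 1 h at 25 °C under argon. Enzyme at 0.34 µM in 0.25 M potassium phosphate pH 7.0, held 2 min at 37 °C under argon. ANS added (10 µM final), then titrated with test compound in ethanol. Fluorescence ex 380/em 465 nm. Duplicates; one-site fit corrected for non-specific ANS binding.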

[3] = target: rSULT1A1-PAP complex (Rattus norvegicus, UniProt P17988); experiment: Kd of OHPCBs with the rSULT1A1-PAP complex by displacement of ANS; assay type: binding
How it was run: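 DTT-free recombinant rat enzyme pretreated with 1 mM GSH or GSSG for 1 h at 25 °C under argon. Enzyme at 0.34 µM in 0.25 M potassium phosphate pH 7.0, held 2 min at 37 °C under argon. ANS added (10 µM final), then 0.27 mM PAP to form the complex, then titrated with test compound in ethanol. Read at ex 380/em 465 nm. Duplicates; one-site fit corrected for non-specific ANS binding.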

[4] = target: T1, rSULT1A1; conditions: cited from earlier work; for IC50: rSULT1A1 with all cysteines in the thiol form, 2-naphthol as the substrate; for inhibitor status with rSULT1A1: standard assay conditions, reduced rSULT1A1
[5] = target: T1, rSULT1A1; conditions: GSSG-pretreated enzyme; cited from earlier work
[6] = target: T1, rSULT1A1; experiment: Sulfation of OHPCBs catalyzed by rSULT1A1; assay type: biochemical; conditions: standard assay conditions (reduced enzyme)
How it was run: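 Rat SULT1A1 expressed in E. coli BL21(DE3) from pET-3c and purified on PAP-agarose affinity column. Reaction at 37 °C: 0.25 M potassium phosphate pH 7.0, 200 µM PAPS, 7.5 mM 2-mercaptoethanol, 10 µM test compound added in acetone (3.3% v/v final). Started with 0.75 µg enzyme, stopped with methanol after 6 min. Sulfation rate from HPLC of substrate-dependent PAP formation.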

[7] = read-out: Kd values for OHPCBs with rSULT1A1, Without PAP, GSH, enzyme pretreated with 1 mM GSH, pH 7.0, 37 °C
[8] = read-out: Kd values for OHPCBs with rSULT1A1, Without PAP, GSSG, enzyme pretreated with 1 mM GSSG, pH 7.0, 37 °C
[9] = read-out: Kd values for OHPCBs with rSULT1A1, With 0.27 mM PAP, GSH, enzyme pretreated with 1 mM GSH, pH 7.0, 37 °C
[10] = read-out: Kd values for OHPCBs with rSULT1A1, With 0.27 mM PAP, GSSG, enzyme pretreated with 1 mM GSSG, pH 7.0, 37 °C

Chain of rSULT1A1-PAP complex (P17988 whole entry, one chain of several): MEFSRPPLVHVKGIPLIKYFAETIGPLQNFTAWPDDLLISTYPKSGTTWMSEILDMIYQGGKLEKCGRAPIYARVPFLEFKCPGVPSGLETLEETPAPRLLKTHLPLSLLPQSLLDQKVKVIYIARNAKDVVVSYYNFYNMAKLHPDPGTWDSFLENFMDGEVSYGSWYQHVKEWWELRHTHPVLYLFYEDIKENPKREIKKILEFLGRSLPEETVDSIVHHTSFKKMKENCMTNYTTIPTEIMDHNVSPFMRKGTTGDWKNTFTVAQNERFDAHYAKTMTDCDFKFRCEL
T1 sequence (P17988 whole entry): as the sequence (P17988 whole entry, one chain of several) above

Molecule | Kd ([1]; read-out: Kd of TNP-AMP binding to rSULT1A1, 0.34 µM rSULT1A1, potassium phosphate buffer pH 7.0, 37°C, fluorescence at 545 nm) | Kd [2, 7] | Kd [2, 8] | Kd [3, 9] | Kd [3, 10] | IC50 [4] | substrate status with GSSG-pretreated (oxidized) rSULT1A1 [5] | inhibitor status with rSULT1A1 [4] | substrate status with rSULT1A1 [6] | Kd ([1]; Kd of PAP displacing TNP-AMP bound to rSULT1A1, 0.34 µM rSULT1A1, pH 7.0, 37°C, Figure 4B)
2'-(or-3')-O-(trinitrophenyl)adenosine 5'-monophosphate [TNP-AMP] | 6500 nM | – | – | – | – | – | – | – | – | –
Oc1c(Cl)cc(-c2ccccc2)cc1Cl [4-OH PCB 14] | – | 260 ± 30 nM | 220 ± 20 nM | 400 ± 50 nM | 290 ± 40 nM | 270 nM | converted from inhibitors to substrates | – | – | –
Oc1c(Cl)cc(-c2ccccc2Cl)cc1Cl [4-OH PCB 34] | – | 370 ± 10 nM | 230 ± 10 nM | 490 nM | 540 ± 10 nM | 340 nM | non-substrates for GSSG-pretreated enzyme | inhibitors of the enzyme | – | –
Oc1ccc(-c2ccccc2Cl)cc1Cl [4’-OH PCB 6] | – | 660 ± 200 nM | 500 ± 100 nM | 880 ± 30 nM | 720 ± 10 nM | 23000 nM | converted from inhibitors to substrates | – | – | –
Oc1ccc(-c2cc(Cl)ccc2Cl)cc1 [4’-OH PCB 9] | – | 12000 ± 4000 nM | 7100 ± 1300 nM | 3100 ± 1500 nM | 3300 ± 100 nM | – | – | – | substrates for rSULT1A1 | –
Oc1ccc(-c2ccc(Cl)c(Cl)c2)cc1 [4’-OH PCB 12] | – | 4000 ± 800 nM | 2500 ± 700 nM | 3100 ± 10 nM | 4600 ± 1200 nM | – | – | – | substrates for rSULT1A1 | –
Oc1ccc(-c2ccc(Cl)cc2Cl)cc1Cl [4’-OH PCB 25] | – | – | – | – | – | – | – | the weakest inhibitor | – | –
Oc1ccc(-c2ccc(Cl)c(Cl)c2)c(Cl)c1 [4’-OH PCB 33] | – | 2000 ± 100 nM | 2500 ± 400 nM | 2000 ± 10 nM | 2400 ± 40 nM | 26000 nM | converted from inhibitors to substrates; also recorded: substrates for oxidized rSULT1A1 | relatively weak inhibitors | – | –
Oc1ccc(-c2ccc(Cl)c(Cl)c2)cc1Cl [4’-OH PCB 35] | – | 3600 ± 900 nM | 1600 ± 400 nM | 1600 ± 100 nM | 1700 ± 100 nM | – | – | – | substrates for rSULT1A1; also recorded: the weakest substrate | –
Oc1ccc(-c2cc(Cl)cc(Cl)c2)cc1Cl [4’-OH PCB 36] | – | – | – | – | – | – | substrates for oxidized rSULT1A1 | relatively weak inhibitors | – | –
Oc1c(Cl)cc(-c2ccc(Cl)cc2Cl)cc1Cl [4’-OH PCB 68] | – | 670 ± 100 nM | 530 ± 100 nM | 470 ± 20 nM | 400 ± 40 nM | 850 nM | non-substrates for GSSG-pretreated enzyme | inhibitors of the enzyme | – | –
Oc1ccc(Cl)cc1-c1ccc(Cl)c(Cl)c1 [6’-OH PCB 35] | – | 65000 ± 32000 nM | 117000 ± 36000 nM | 3700 ± 10 nM | 3600 ± 1300 nM | – | – | – | substrates for rSULT1A1 | –
Nc1ncnc2c1ncn2[C@@H]1O[C@H](COP(=O)(O)O)[C@@H](OP(=O)(O)O)[C@H]1O [PAP, Adenosine 3’,5’-diphosphate] | – | – | – | – | – | – | – | – | – | 2600 nM

— publication PMC3032042 (Chemico-biological interactions, 2010)
